Source: ChEMBL document CHEMBL3352791, “Thioaryl naphthylmethanone oxime ether analogs as novel anticancer agents” (J Med Chem, 2014)
Active and inactive are the calls of the source. The calls are words filed in the database; no cut-off is given here.

Legend:
Vero = assay: Antiproliferative activity against african green monkey Vero cells after 24 hrs by MTT assay; format: functional, cell-based; conditions: Chlorocebus sabaeus
How it was run: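 MTT viability: cells seeded at 1×10^4 per well in DMEM with 10% FBS, left to adhere overnight, then serum-starved 4 h. Compounds were given at a range of doses, with 0.1% DMSO vehicle as control. EC50 was taken from dose-response curves spanning 100nM-50µM. Data are mean ± SEM from at least three independent experiments.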

MCF7 [1] = assay: Cell cycle arrest in human […] cells assessed as accumulation at G2 phase at 2.5 uM by propidium iodide staining by FACS analysis (reference value: 10.96%); format: functional
MDA-MB-231 [2] = assay: Antiproliferative activity against human […] cells assessed as growth recovery treated up to 5 uM for 24 hrs followed by maintained in drug free medium for 72 hrs by MTT assay; format: functional
MCF7 [3] = assay: Cell cycle arrest in human […] MCF7 cells assessed as accumulation at S phase at 5 uM by propidium iodide staining by FACS analysis (reference value: 24.76%); format: functional
[4] = molecular target: T1, Signal transducer and activator of transcription 1-alpha/beta (Homo sapiens) (UniProt P42224); assay: Inhibition of basal level STAT1 phosphorylation in human MDA-MB-231 cells at 1 uM by ELISA; format: cell-based
T1 sequence (whole entry): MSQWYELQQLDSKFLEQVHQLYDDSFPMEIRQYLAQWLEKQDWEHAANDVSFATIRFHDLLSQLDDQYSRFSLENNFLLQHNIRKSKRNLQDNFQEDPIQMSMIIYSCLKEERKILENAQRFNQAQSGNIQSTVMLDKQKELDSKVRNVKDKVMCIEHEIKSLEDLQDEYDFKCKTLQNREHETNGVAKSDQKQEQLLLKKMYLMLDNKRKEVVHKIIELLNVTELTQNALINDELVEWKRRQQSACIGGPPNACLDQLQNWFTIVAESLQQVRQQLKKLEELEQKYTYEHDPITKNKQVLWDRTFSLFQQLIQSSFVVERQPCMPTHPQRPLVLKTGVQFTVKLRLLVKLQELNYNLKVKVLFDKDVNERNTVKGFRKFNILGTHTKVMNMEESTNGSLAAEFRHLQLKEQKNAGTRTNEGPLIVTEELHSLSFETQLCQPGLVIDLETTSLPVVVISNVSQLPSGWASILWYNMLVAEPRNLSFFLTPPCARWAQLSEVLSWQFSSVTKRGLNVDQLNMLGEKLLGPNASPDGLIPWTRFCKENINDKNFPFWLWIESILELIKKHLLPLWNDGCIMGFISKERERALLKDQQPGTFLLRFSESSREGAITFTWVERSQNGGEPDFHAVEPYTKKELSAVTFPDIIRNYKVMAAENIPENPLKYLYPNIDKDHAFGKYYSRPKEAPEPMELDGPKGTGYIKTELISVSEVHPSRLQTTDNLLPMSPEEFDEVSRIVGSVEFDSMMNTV

MDA-MB-231 [5] = assay: Induction of apoptosis in human […] cells assessed as caspase 3 activation at 2.5 to 7.5 uM by Caspase-Glo assay; format: functional, cell-based
How it was run: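 Caspase-8, -9 and -3 activities measured with Caspase-Glo 8, 9 and 3 kits; mean ± SEM from three independent experiments.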

[6] = molecular target: T1, Signal transducer and activator of transcription 1-alpha/beta (Homo sapiens); assay: Inhibition of basal level STAT1 phosphorylation in human MCF7 cells at 1 uM by ELISA; format: cell-based
MCF7 [7] = assay: Inhibition of IGF1 expression in human MCF7 cells at 5 uM by ELISA; format: functional, cell-based
[8] = molecular target: RAC-alpha serine/threonine-protein kinase (Homo sapiens) (UniProt P31749); assay: Inhibition of EGF-induced AKT phosphorylation in human MCF7 cells at 1 uM by ELISA; format: cell-based
MCF7 [9] = assay: Antiproliferative activity against human […] cells assessed as absence of growth recovery treated > 5 uM for 24 hrs followed by maintained in drug free medium for 72 hrs by MTT assay; format: functional, cell-based
[10] = molecular target: Receptor-type tyrosine-protein kinase FLT3 (Homo sapiens) (UniProt P36888); assay: Inhibition of Flt3 (unknown origin) at 10 uM
[11] = molecular target: Epidermal growth factor receptor (Homo sapiens) (UniProt P00533); assay: Inhibition of EGFR (unknown origin) at 10 uM
Sequence of Epidermal growth factor receptor (Homo sapiens) (P00533 whole entry): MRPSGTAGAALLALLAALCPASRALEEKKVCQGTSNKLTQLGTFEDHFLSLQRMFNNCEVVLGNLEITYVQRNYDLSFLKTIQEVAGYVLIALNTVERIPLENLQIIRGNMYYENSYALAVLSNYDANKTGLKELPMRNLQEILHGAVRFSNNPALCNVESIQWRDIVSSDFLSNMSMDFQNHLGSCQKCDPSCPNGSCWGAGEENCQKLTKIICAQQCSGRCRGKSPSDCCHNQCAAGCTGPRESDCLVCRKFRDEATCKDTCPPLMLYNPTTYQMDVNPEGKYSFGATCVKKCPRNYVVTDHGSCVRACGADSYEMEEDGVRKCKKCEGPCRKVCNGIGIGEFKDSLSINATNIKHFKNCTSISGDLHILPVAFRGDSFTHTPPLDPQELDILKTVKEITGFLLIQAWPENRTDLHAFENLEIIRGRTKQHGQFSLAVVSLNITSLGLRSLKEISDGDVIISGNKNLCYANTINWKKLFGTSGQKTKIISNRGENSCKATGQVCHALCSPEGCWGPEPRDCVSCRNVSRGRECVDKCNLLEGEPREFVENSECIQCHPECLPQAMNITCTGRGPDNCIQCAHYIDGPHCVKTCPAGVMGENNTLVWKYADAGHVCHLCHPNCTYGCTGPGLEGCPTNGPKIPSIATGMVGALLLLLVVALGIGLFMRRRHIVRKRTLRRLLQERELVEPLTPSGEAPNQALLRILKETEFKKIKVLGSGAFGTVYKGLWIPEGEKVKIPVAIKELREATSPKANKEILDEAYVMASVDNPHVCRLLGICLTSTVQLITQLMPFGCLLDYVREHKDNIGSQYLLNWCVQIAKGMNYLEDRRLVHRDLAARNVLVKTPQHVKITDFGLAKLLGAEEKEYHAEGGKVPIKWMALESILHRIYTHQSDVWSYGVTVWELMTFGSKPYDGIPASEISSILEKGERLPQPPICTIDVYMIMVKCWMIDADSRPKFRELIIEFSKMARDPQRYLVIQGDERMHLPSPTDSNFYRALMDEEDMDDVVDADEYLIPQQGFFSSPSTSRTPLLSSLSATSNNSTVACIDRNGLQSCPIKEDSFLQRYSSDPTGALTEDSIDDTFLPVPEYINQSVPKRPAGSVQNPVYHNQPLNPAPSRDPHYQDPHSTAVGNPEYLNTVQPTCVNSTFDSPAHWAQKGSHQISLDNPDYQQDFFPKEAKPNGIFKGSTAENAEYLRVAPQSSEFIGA

Sequence of Receptor-type tyrosine-protein kinase FLT3 (Homo sapiens) (P36888 whole entry): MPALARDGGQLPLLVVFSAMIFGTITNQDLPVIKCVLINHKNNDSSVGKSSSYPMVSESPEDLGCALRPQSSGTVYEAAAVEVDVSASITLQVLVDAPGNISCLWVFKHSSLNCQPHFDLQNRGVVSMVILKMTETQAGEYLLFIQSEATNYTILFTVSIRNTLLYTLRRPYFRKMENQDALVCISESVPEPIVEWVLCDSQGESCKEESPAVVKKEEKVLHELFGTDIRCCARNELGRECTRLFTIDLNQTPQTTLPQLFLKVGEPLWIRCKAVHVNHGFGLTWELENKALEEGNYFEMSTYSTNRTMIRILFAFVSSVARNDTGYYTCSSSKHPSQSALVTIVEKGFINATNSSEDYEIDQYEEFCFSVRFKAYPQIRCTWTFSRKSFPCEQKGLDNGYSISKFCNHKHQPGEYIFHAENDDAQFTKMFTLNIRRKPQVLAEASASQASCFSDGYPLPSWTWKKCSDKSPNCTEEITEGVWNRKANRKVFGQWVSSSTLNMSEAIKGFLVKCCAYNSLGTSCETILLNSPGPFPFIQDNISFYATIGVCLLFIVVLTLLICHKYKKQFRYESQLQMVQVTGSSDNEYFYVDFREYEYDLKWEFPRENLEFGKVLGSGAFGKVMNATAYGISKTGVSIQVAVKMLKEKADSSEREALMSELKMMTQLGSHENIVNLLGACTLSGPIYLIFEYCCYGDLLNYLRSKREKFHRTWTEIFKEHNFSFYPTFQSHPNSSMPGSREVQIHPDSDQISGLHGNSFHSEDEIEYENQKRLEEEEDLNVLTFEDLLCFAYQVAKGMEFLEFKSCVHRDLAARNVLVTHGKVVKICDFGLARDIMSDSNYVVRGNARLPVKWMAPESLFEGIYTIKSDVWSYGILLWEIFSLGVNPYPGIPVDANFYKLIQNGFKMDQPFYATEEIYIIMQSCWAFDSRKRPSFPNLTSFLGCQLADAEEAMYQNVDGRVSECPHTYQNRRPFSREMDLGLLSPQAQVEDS
Sequence of RAC-alpha serine/threonine-protein kinase (Homo sapiens) (P31749 whole entry): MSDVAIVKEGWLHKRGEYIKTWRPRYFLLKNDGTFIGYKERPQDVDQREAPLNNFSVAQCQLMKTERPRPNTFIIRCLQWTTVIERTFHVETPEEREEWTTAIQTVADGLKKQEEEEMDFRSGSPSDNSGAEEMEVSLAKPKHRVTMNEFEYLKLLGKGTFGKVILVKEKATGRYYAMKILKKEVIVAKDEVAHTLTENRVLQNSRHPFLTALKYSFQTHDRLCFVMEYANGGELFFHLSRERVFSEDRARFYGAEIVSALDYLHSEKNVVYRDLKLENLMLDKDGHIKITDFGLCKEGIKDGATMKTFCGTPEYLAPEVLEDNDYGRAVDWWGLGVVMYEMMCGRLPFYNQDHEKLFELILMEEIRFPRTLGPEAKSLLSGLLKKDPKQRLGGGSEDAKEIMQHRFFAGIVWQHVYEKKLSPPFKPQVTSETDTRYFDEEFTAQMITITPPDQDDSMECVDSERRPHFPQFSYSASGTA

Row | Compound | IC50 (Vero) | Activity (MCF7 [1]) | Activity (MDA-MB-231 [2]) | Activity (MCF7 [3]) | inhibition [4] | Activity (MDA-MB-231 [5]) | inhibition [6] | inhibition (MCF7 [7]) | inhibition [8] | Activity (MCF7 [9]) | inhibition [10] | inhibition [11]
1 | CCN(CC)CCO/N=C(\c1ccc(SC)cc1)c1cccc2ccccc12.O=C(O)C(=O)O | > 25 µM | 12.46% | 20% | 13.88% |  |  |  |  |  |  |  | 
2 | CCN(CC)CCO/N=C(\c1ccc(SC)cc1)c1cccc2ccccc12 |  |  |  |  | inactive | Active | inactive | inactive | Active | Active | inactive | inactive
